For eleven compounds, IC50 results are on record in BindingDB's records for doi:10.1021/jm030056e (Glaxosmithkline, 2003).

Bounds are passed on as bounds.

What is called IC50 is the point on the concentration scale where inhibition reaches its midpoint.

The target of test [1] is cGMP-specific 3',5'-cyclic phosphodiesterase (Bos taurus, UniProt Q28156). Briefly: Inhibitory activity against bovine PDE5 (phosphodiesterase-5).
A further test concerns the target Phosphodiesterase (Bos taurus, UniProt E1BN64). Briefly: Inhibition of bovine aorta PDE3 (phosphodiesterase 3). Summed up: (§1)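 Incubated 30 min at 30 °C under initial-velocity conditions (≤10-15% hydrolysis). Product separated on QAE Sephadex and counted by scintillation; final DMSO 2%.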
Test [2] deals with cGMP-dependent 3',5'-cyclic phosphodiesterase (Homo sapiens, UniProt O00408). Briefly: Inhibition of human recombinant PDE2 (phosphodiesterase 2). The method in brief: as §1
Sequence of cGMP-dependent 3',5'-cyclic phosphodiesterase (O00408 whole entry): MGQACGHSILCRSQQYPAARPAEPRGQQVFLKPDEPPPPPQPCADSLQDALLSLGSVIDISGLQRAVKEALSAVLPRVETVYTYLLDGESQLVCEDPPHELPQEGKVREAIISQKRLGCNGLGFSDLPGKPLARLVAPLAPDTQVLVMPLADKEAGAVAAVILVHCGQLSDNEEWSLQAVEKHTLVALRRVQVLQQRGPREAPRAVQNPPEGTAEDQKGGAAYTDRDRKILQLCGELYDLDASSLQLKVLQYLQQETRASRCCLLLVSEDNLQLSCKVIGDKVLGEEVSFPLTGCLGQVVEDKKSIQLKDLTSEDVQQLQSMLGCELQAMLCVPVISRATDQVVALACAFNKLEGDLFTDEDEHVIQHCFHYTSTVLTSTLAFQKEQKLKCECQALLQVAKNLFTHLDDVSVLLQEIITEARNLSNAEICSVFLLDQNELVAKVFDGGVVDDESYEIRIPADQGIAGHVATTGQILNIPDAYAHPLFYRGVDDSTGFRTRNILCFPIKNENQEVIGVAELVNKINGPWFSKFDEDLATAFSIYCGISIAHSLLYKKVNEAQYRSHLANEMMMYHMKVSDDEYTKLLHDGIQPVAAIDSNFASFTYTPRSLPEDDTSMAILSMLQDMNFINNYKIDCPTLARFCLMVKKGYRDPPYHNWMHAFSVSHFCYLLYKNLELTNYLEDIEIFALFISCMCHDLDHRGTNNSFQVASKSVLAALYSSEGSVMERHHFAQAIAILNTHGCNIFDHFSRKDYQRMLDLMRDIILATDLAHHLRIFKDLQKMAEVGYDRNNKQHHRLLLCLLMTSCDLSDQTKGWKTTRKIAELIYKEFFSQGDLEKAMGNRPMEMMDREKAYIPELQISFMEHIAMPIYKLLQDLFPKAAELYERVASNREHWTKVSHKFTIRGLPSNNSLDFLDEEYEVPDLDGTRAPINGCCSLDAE

Sequence of Phosphodiesterase (E1BN64 whole entry): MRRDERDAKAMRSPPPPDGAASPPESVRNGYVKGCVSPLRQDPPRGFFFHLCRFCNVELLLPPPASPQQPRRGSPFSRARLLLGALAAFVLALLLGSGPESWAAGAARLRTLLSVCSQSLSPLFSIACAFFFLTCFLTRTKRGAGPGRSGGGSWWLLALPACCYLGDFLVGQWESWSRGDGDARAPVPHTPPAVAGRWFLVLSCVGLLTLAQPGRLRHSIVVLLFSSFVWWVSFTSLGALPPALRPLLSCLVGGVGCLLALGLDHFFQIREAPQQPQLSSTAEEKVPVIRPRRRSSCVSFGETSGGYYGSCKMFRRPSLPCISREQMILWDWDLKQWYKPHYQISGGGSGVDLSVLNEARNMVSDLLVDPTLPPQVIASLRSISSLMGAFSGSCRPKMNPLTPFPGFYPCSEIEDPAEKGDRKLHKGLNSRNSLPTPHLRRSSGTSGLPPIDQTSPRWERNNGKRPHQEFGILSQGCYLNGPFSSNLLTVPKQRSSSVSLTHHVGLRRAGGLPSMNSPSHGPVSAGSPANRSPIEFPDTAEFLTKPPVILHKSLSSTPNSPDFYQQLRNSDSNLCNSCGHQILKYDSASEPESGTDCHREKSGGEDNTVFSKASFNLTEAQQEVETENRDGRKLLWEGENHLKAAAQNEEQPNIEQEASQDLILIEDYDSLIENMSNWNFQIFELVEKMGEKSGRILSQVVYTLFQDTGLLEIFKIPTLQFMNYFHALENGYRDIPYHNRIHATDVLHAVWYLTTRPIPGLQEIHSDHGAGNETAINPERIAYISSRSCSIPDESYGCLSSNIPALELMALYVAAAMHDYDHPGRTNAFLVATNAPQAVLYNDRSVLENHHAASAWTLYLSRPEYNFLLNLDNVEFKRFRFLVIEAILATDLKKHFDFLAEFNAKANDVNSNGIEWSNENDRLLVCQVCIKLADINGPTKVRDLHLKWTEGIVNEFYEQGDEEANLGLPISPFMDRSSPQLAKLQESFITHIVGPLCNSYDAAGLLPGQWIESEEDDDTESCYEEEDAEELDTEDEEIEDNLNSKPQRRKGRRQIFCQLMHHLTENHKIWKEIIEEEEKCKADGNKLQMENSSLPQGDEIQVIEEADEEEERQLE

With `CCCCn1c(O)c2n(c1=O)[C@H](c1ccncc1)c1[nH]c3ccccc3c1C2` [Cis-2-Butyl-10-pyridin-4-yl-3a,4,9,10-tetrahydro-2,9,10a-triaza-cyclopenta[b]fluorene-1,3-dione], in test [1], half-maximal inhibition (IC50) required 0.3 µM. Take `CCCCn1c(O)c2n(c1=O)[C@H](c1ccc(OC)cc1)c1[nH]c3ccccc3c1C2` [(3aR,10R)-2-Butyl-10-(4-methoxy-phenyl)-3a,4,9,10-tetrahydro-2,9,10a-triaza-cyclopenta[b]fluorene-1,3-dione]: the 50% inhibitory concentration (IC50) (against Phosphodiesterase; in test [2]) was above 10 µM throughout.

In the case of `CCCCn1c(O)c2n(c1=O)[C@H](c1ccoc1)c1[nH]c3ccccc3c1C2` [(3aR,10R)-2-Butyl-10-furan-3-yl-3a,4,9,10-tetrahydro-2,9,10a-triaza-cyclopenta[b]fluorene-1,3-dione], the IC50 in test [1] turned out to be 0.1 µM. On the same count and under the same terms, next, `COc1ccc([C@H]2c3[nH]c4ccccc4c3Cc3c(O)n(CCN(C)C)c(=O)n32)cc1` [(3aR,10S)-2-(2-Dimethylamino-ethyl)-10-(4-methoxy-phenyl)-3a,4,9,10-tetrahydro-2,9,10a-triaza-cyclopenta[b]fluorene-1,3-dione]: 0.03 µM. With `CCCCn1c(O)c2n(c1=O)[C@@H](c1ccc(OC)cc1)c1[nH]c3ccccc3c1C2` [(3aR,10S)-2-Butyl-10-(4-methoxy-phenyl)-3a,4,9,10-tetrahydro-2,9,10a-triaza-cyclopenta[b]fluorene-1,3-dione], the IC50 (against Phosphodiesterase; in test [2]) was above 10 µM each time.

For `COc1ccc([C@@H]2c3[nH]c4ccccc4c3Cc3c(O)n(C4CCCCC4)c(=O)n32)cc1` [(3aR,10R)-2-Cyclohexyl-10-(4-methoxy-phenyl)-3a,4,9,10-tetrahydro-2,9,10a-triaza-cyclopenta[b]fluorene-1,3-dione], the IC50 is 0.007 µM in test [1] and above 10 µM in test [2]. `COc1ccc([C@H]2c3[nH]c4ccccc4c3Cc3c(O)n(Cc4cccnc4)c(=O)n32)cc1` [(3aR,10S)-10-(4-Methoxy-phenyl)-2-pyridin-3-ylmethyl-3a,4,9,10-tetrahydro-2,9,10a-triaza-cyclopenta[b]fluorene-1,3-dione] gave an IC50 in test [1] of 0.02 µM.

In test [1], `COc1ccc([C@H]2c3[nH]c4ccccc4c3Cc3c(O)n(CCN4CCCC4)c(=O)n32)cc1` registered a concentration for half-maximal inhibition (IC50) of 0.1 µM. In turn, `COc1ccc([C@H]2c3[nH]c4ccccc4c3Cc3c(O)[nH]c(=O)n32)cc1` [(3aR,10S)-10-(4-Methoxy-phenyl)-3a,4,9,10-tetrahydro-2,9,10a-triaza-cyclopenta[b]fluorene-1,3-dione] yielded an IC50 in test [1] of 0.02 µM. The compound `CCCCn1c(O)c2n(c1=O)[C@H](c1ccsc1)c1[nH]c3ccccc3c1C2` [Cis-2-Butyl-10-thiophen-3-yl-3a,4,9,10-tetrahydro-2,9,10a-triaza-cyclopenta[b]fluorene-1,3-dione] displayed a 50% inhibitory concentration (IC50) in test [1] of 0.03 µM. As to `COc1ccc([C@@H]2c3[nH]c4ccccc4c3Cc3c(O)n(Cc4ccccc4)c(=O)n32)cc1` [(3aR,10R)-2-Benzyl-10-(4-methoxy-phenyl)-3a,4,9,10-tetrahydro-2,9,10a-triaza-cyclopenta[b]fluorene-1,3-dione], the IC50 (against Phosphodiesterase; in test [2]) was above 10 µM in each case.
